Data published in ChEMBL document CHEMBL1158347, “Substituted quinazolines, part 3. Synthesis, in vitro antitumor activity and molecular modeling study of certain 2-thieno-4(3H)-quinazolinone analogs” (2009).

Key:
Type in all cases: functional
CCRF-CEM = experiment: Growth inhibition of human CCRF-CEM cells after 48 hrs; conditions: for CC50: read-out: LC50 (the source's name)
Procedure, shortened: (§1)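 NCI in vitro disease-oriented human tumor cell line screen. Compounds passing a one-dose primary assay (MCF-7, NCI-H460, SF-268; pass = growth of any line reduced to 32% or less) were tested on the 60-line panel over a 5-log dose range. Compounds were dissolved in DMSO, with under 1% DMSO in final dilutions, and tested in duplicate at 6×10^4 cells/ml. Cells were incubated at 37 °C in 5% CO2 for 48 h, then diluted 10-fold in saline and counted with a Coulter counter, with counts corrected for dilution. Controls held PBS/DMSO at identical dilutions. GI50 was reported per line and as subpanel/full-panel mean-graph midpoint.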

HL-60(TB) = experiment: Growth inhibition of human HL-60(TB) cells after 48 hrs; conditions: HL-60, 48 h; for CC50: read-out: LC50 (the source's name)
Procedure, shortened: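 NCI 60-cell-line screen over a 5-log dose range. Compounds were dissolved in DMSO, final DMSO under 1%. Duplicate wells were seeded at 6×10^4 cells/ml, with PBS/DMSO vehicle controls at identical dilutions. Cells were incubated 48 h at 37 °C in humidified 5% CO2, diluted 10-fold in saline, and counted by Coulter counter with dilution correction. GI50 read-out.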

K562 = experiment: Growth inhibition of human K562 cells after 48 hrs; conditions: K562, 48 h; procedure, shortened: as §1
RPMI-8226 = experiment: Growth inhibition of human RPMI8226 cells after 48 hrs; conditions: RPMI-8226, 48 h; for CC50: read-out: LC50 (the source's name); procedure, shortened: as §1
SF-539 = experiment: Growth inhibition of human SF539 cells after 48 hrs; conditions: SF-539, 48 h; for CC50: read-out: LC50 (the source's name); procedure, shortened: as §1
SK-MEL-2 = experiment: Growth inhibition of human SK-MEL-2 cells after 48 hrs; conditions: SK-MEL-2, 48 h; procedure, shortened: as §1
UACC-257 = experiment: Growth inhibition of human UACC257 cells after 48 hrs; conditions: UACC-257, 48 h; procedure, shortened: as §1
MCF7 = experiment: Growth inhibition of human MCF7 cells after 48 hrs; conditions: MCF7, 48 h; for CC50: read-out: LC50 (the source's name); procedure, shortened: as §1
[1] = Growth inhibition of human leukemia cells after 48 hrs; conditions: Leukemia cell; procedure, shortened: as §1
NSCLC = experiment: Growth inhibition of human NSCLC cells after 48 hrs; procedure, shortened: as §1
[2] = Growth inhibition of human Colon cancer cells after 48 hrs; conditions: Cancer cell lines; procedure, shortened: as §1
[3] = Growth inhibition of human CNS cancer cells after 48 hrs; conditions: Cancer cell lines; procedure, shortened: as §1
[4] = Growth inhibition of human melanoma cells after 48 hrs; conditions: Melanoma cell; procedure, shortened: as §1
[5] = Growth inhibition of human ovarian cancer cells after 48 hrs; conditions: Cancer cell lines; procedure, shortened: as §1
[6] = Growth inhibition of human renal cancer cells after 48 hrs; conditions: Cancer cell lines; procedure, shortened: as §1
[7] = Growth inhibition of human prostate cancer cells after 48 hrs; conditions: Cancer cell lines; procedure, shortened: as §1
[8] = Growth inhibition of human breast cancer cells after 48 hrs; conditions: Cancer cell lines; procedure, shortened: as §1
T47D = experiment: Growth inhibition of human T47D cells after 48 hrs; procedure, shortened: as §1
[9] = read-out: LC50 (the source's name)

Structure (SMILES): O=c1c2cc(I)ccc2nc(-c2cccs2)n1Nc1ccccc1
- GI50 (CCRF-CEM): 51 µM
- TGI (CCRF-CEM): > 100 µM
- CC50 (CCRF-CEM): > 100 µM
- GI50 (HL-60(TB)): 0.4 µM
- TGI (HL-60(TB)): > 100 µM
- CC50 (HL-60(TB)): > 100 µM
- GI50 (K562): 0.3 µM
- TGI (K562): 23 µM
- GI50 (RPMI-8226): 5 µM
- TGI (RPMI-8226): > 100 µM
- CC50 (RPMI-8226): > 100 µM
- GI50 (SF-539): 34 µM
- TGI (SF-539): > 100 µM
- CC50 (SF-539): > 100 µM
- GI50 (SK-MEL-2): 0.3 µM
- TGI (SK-MEL-2): 2 µM
- GI50 (UACC-257): 32 µM
- TGI (UACC-257): > 100 µM
- GI50 (MCF7): 2 µM
- TGI (MCF7): > 100 µM
- CC50 (MCF7): > 100 µM
- GI50 [1]: 12.7 µM
- TGI [1]: 87.1 µM
- GI50 (NSCLC): 8.6 µM
- TGI (NSCLC): 88 µM
- GI50 [2]: 6.5 µM
- TGI [2]: 79.2 µM
- GI50 [3]: 16.3 µM
- TGI [3]: 81.9 µM
- GI50 [4]: 8.5 µM
- TGI [4]: 85.9 µM
- GI50 [5]: 8.6 µM
- TGI [5]: 80.1 µM
- GI50 [6]: 19.7 µM
- TGI [6]: 93.1 µM
- GI50 [7]: 1.61 µM
- TGI [7]: > 100 µM
- GI50 [8]: 5.9 µM
- TGI [8]: > 100 µM

Structure (SMILES): O=C(Nn1c(-c2cccs2)nc2ccc(I)cc2c1=O)c1ccccc1
- GI50 (CCRF-CEM): 39 µM
- TGI (CCRF-CEM): > 100 µM
- CC50 (CCRF-CEM): > 100 µM
- GI50 (HL-60(TB)): 34 µM
- TGI (HL-60(TB)): > 100 µM
- CC50 (HL-60(TB)): > 100 µM
- GI50 (K562): 44 µM
- LC50 (concentration killing 50% of cells) (K562): > 100 µM
- TGI (K562): > 100 µM
- GI50 (RPMI-8226): 23 µM
- TGI (RPMI-8226): 58 µM
- CC50 (RPMI-8226): > 100 µM
- GI50 (SF-539): 30 µM
- TGI (SF-539): > 100 µM
- CC50 (SF-539): > 100 µM
- GI50 (SK-MEL-2): 24 µM
- LC50 (SK-MEL-2): > 100 µM
- TGI (SK-MEL-2): 69 µM
- GI50 (UACC-257): < 0.01 µM
- LC50 (UACC-257): > 100 µM
- TGI (UACC-257): 31 µM
- GI50 (MCF7): 23 µM
- TGI (MCF7): > 100 µM
- CC50 (MCF7): > 100 µM
- GI50 (T47D): 11 µM
- LC50 (T47D): > 100 µM
- TGI (T47D): 38 µM
- GI50 [1]: 33.9 µM
- TGI [1]: 71.5 µM
- GI50 (NSCLC): 25.6 µM
- TGI (NSCLC): 75.3 µM
- GI50 [2]: 35.4 µM
- TGI [2]: 90 µM
- GI50 [3]: 27.4 µM
- TGI [3]: 85.8 µM
- GI50 [4]: 35.5 µM
- TGI [4]: 62.1 µM
- GI50 [5]: 27.4 µM
- TGI [5]: 74.4 µM
- GI50 [6]: 32.1 µM
- TGI [6]: 86.7 µM
- GI50 [7]: 27.2 µM
- TGI [7]: 73.3 µM
- GI50 [8]: 24.5 µM
- TGI [8]: 72.5 µM

Structure (SMILES): O=c1c2cc(I)ccc2nc(-c2cccs2)n1NC(=S)Nc1ccccc1
- GI50 (CCRF-CEM): 21 µM
- TGI (CCRF-CEM): 61 µM
- CC50 (CCRF-CEM): > 100 µM
- GI50 (HL-60(TB)): 1 µM
- TGI (HL-60(TB)): 22 µM
- CC50 (HL-60(TB)): > 100 µM
- GI50 (K562): 0.02 µM
- LC50 (concentration killing 50% of cells) (K562): 75 µM
- TGI (K562): 10 µM
- GI50 (RPMI-8226): 19 µM
- TGI (RPMI-8226): 52 µM
- CC50 (RPMI-8226): > 100 µM
- GI50 (SF-539): 34 µM
- TGI (SF-539): > 100 µM
- CC50 (SF-539): > 100 µM
- GI50 (UACC-257): 17 µM
- LC50 (UACC-257): > 100 µM
- TGI (UACC-257): 66 µM
- GI50 (MCF7): 29 µM
- TGI (MCF7): 88 µM
- CC50 (MCF7): > 100 µM
- GI50 (T47D): 3 µM
- LC50 (T47D): > 100 µM
- TGI (T47D): 17 µM
- GI50 [1]: 11.5 µM
- TGI [1]: 38.5 µM
- GI50 (NSCLC): 24 µM
- TGI (NSCLC): 75.2 µM
- GI50 [2]: 29.5 µM
- TGI [2]: 84 µM
- GI50 [3]: 29.2 µM
- TGI [3]: 81.4 µM
- GI50 [4]: 23.1 µM
- TGI [4]: 62.8 µM
- GI50 [5]: 21.5 µM
- TGI [5]: 77.5 µM
- GI50 [6]: 32.5 µM
- TGI [6]: 84.8 µM
- GI50 [7]: 25.8 µM
- TGI [7]: 76.2 µM
- GI50 [8]: 19.4 µM
- TGI [8]: 60.3 µM

Structure (SMILES): O=C(Nc1ccc(I)cc1C(=O)Nc1ccc(O)cc1)c1cccs1
- GI50 (HL-60(TB)): 8 µM
- TGI (HL-60(TB)): 37 µM
- CC50 (HL-60(TB)): > 100 µM
- GI50 (K562): 24 µM
- LC50 (concentration killing 50% of cells) (K562): > 100 µM
- TGI (K562): > 100 µM
- GI50 (RPMI-8226): 3 µM
- TGI (RPMI-8226): 18 µM
- CC50 (RPMI-8226): 57 µM
- GI50 (SF-539): < 0.01 µM
- TGI (SF-539): 15 µM
- CC50 (SF-539): 62 µM
- GI50 (SK-MEL-2): 16 µM
- LC50 (SK-MEL-2): 57 µM
- TGI (SK-MEL-2): 30 µM
- GI50 (UACC-257): < 0.01 µM
- LC50 (UACC-257): > 100 µM
- TGI (UACC-257): 22 µM
- GI50 (MCF7): 12 µM
- TGI (MCF7): 33 µM
- CC50 (MCF7): 94 µM
- GI50 (T47D): 2 µM
- LC50 (T47D): 50 µM
- TGI (T47D): 11 µM
- GI50 [1]: 11.5 µM
- TGI [1]: 60.6 µM
- CC50 [1, 9]: 91 µM
- GI50 (NSCLC): 13.5 µM
- LC50 (concentration killing 50% of cells) (NSCLC): 74.6 µM
- TGI (NSCLC): 33.1 µM
- GI50 [2]: 15.2 µM
- LC50 [2]: 74.6 µM
- TGI [2]: 34.5 µM
- GI50 [3]: 12.2 µM
- TGI [3]: 32.4 µM
- CC50 [3, 9]: 77.6 µM
- GI50 [4]: 11.1 µM
- LC50 (lethal concentration 50%) [4]: 63.8 µM
- TGI [4]: 26.9 µM
- GI50 [5]: 13.3 µM
- LC50 [5]: 72.5 µM
- TGI [5]: 35.4 µM
- GI50 [6]: 13.2 µM
- TGI [6]: 29.3 µM
- CC50 [6, 9]: 64.1 µM
- GI50 [7]: 8.7 µM
- TGI [7]: 21.1 µM
- CC50 [7, 9]: 45.8 µM
- GI50 [8]: 11.9 µM
- LC50 [8]: 79.4 µM
- TGI [8]: 36.8 µM
